From ChEMBL document CHEMBL1155459, “On-bead screening of a combinatorial fumaric acid derived peptide library yields antiplasmodial cysteine protease inhibitors with unusual peptide sequences” (J Med Chem, 2009) come the findings set out here.

Assay [1] in a line: Inhibition of Plasmodium falciparum falcipain-2 after 12 hrs by fluorescence spectroscopy-based on-bead assay. Also on record: concentration or dose not given beside the values. The conditions noted are these: concentration not given here. In outline:
(§1)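 Library members on resin (PEGA, theoretical loading 0.40 mmol/g; added as DMSO suspension, 0.64 mM final inhibitor) preincubated with enzyme 12 h, then Cbz-Phe-Arg-AMC 40 μM added; AMC release followed by fluorescence (ex 380/em 460 nm). Kinetics compared with inhibitor-free amino-PEGA resin.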

The target in assay [2] is Rhodesain (Trypanosoma brucei rhodesiense) (UniProt Q95PM0). Kind of assay: Inhibition of Trypanosoma brucei rhodesiense rhodesain after 12 hrs by fluorescence spectroscopy-based on-bead assay. To be noted: concentration not given here. Also on record: concentration or dose not given beside the values. In outline:
as §1

By inhibition is commonly meant the change of the read-out against control, counted positive when it falls.

Square brackets hold non-standard residues; d marks the D form. Peptide text beside a SMILES is read from it. * marks the point of attachment. Fumaroyl(GlyGlyPheOH) = O=C(/C=C/C(=O)*)NCC(=O)NCC(=O)N[C@@H](Cc1ccccc1)C(=O)O; Chg = N[C@H](C(=O)O)C1CCCCC1; Dap = NC[C@H](N)C(=O)O

Sequence of Rhodesain (Trypanosoma brucei rhodesiense) (Q95PM0 1-450): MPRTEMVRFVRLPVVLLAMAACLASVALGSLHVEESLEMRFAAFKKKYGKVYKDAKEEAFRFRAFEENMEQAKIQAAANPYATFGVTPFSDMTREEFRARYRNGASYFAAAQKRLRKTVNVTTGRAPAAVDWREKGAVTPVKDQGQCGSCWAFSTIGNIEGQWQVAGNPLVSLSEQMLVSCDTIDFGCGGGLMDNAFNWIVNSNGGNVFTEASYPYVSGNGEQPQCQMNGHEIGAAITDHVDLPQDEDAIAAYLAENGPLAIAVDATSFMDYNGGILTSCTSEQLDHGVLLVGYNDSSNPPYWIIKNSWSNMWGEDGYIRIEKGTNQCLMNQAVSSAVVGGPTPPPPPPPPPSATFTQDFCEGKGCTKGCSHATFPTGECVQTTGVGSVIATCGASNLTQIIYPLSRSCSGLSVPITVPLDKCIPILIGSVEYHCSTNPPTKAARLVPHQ

`CC(C)[C@H](NC(=O)[C@H](C)NC(=O)[C@H](Cc1ccccc1)NC(=O)[C@H](CC(N)=O)NC(=O)/C=C/C(=O)NCC(=O)NCC(=O)N[C@@H](Cc1ccccc1)C(=O)O)C(N)=O` (HELM PEPTIDE1{[O=C(/C=C/C(=O)[*:2])NCC(=O)NCC(=O)N[C@@H](Cc1ccccc1)C(=O)O].N.F.A.V.[am]}$$$$V2.0): the inhibition in assay [1] was 61%; in assay [2], 66%.
As for `CC[C@H](C)[C@H](NC(=O)[C@H](C)NC(=O)/C=C/C(=O)NCC(=O)NCC(=O)N[C@@H](Cc1ccccc1)C(=O)O)C(=O)N[C@H](C(=O)N[C@H](C(N)=O)C(C)C)C(C)C` (HELM PEPTIDE1{[O=C(/C=C/C(=O)[*:2])NCC(=O)NCC(=O)N[C@@H](Cc1ccccc1)C(=O)O].A.I.V.V.[am]}$$$$V2.0), the inhibition in assay [1] is 32%; in assay [2], 33%.
Take `CC(=O)NC[C@H](NC(=O)/C=C/C(=O)NCC(=O)NCC(=O)N[C@@H](Cc1ccccc1)C(=O)O)C(=O)N[C@H](C(=O)N[C@H](C(=O)N[C@H](C(N)=O)C(C)C)C(C)C)c1ccccc1` (HELM PEPTIDE1{[O=C(/C=C/C(=O)[*:2])NCC(=O)NCC(=O)N[C@@H](Cc1ccccc1)C(=O)O].[O=C([C@H](CN[*:3])N[*:1])[*:2]].[Phg].V.V.[am]}|PEPTIDE2{[ac]}$PEPTIDE1,PEPTIDE2,2:R3-1:R2$$$V2.0): the inhibition turned out to be 25% in assay [1] and 40% in assay [2].
The like results for `CC[C@H](C)[C@H](NC(=O)[C@H](C)NC(=O)/C=C/C(=O)NCC(=O)NCC(=O)N[C@@H](Cc1ccccc1)C(=O)O)C(=O)N[C@@H](CC(C)C)C(=O)N[C@H](C(N)=O)C(C)C` (HELM PEPTIDE1{[O=C(/C=C/C(=O)[*:2])NCC(=O)NCC(=O)N[C@@H](Cc1ccccc1)C(=O)O].A.I.L.V.[am]}$$$$V2.0) were, in that order, 61% and 58%.
The like results for `CC(C)C[C@H](NC(=O)[C@H](Cc1ccccc1)NC(=O)/C=C/C(=O)NCC(=O)NCC(=O)N[C@@H](Cc1ccccc1)C(=O)O)C(=O)N[C@H](C(=O)N[C@H](C(N)=O)C(C)C)C(C)C` (HELM PEPTIDE1{[O=C(/C=C/C(=O)[*:2])NCC(=O)NCC(=O)N[C@@H](Cc1ccccc1)C(=O)O].F.L.V.V.[am]}$$$$V2.0) were, in that order, 46% and 58%.
In the case of `CC(C)C[C@H](NC(=O)[C@@H](NC(=O)[C@H](CC(N)=O)NC(=O)/C=C/C(=O)NCC(=O)NCC(=O)N[C@@H](Cc1ccccc1)C(=O)O)C1CCCCC1)C(=O)N[C@H](C(N)=O)C(C)C` (HELM PEPTIDE1{[O=C(/C=C/C(=O)[*:2])NCC(=O)NCC(=O)N[C@@H](Cc1ccccc1)C(=O)O].N.[O=C([C@@H](N[*:1])C1CCCCC1)[*:2]].L.V.[am]}$$$$V2.0), the results for the inhibition in assay [1] and in assay [2] were 45% and 69%, respectively.
Consider `CC(C)C[C@H](NC(=O)[C@H](CC(N)=O)NC(=O)/C=C/C(=O)N[C@@H](C)C(=O)NCC(=O)N[C@@H](Cc1ccccc1)C(=O)O)C(=O)N[C@H](C(=O)N[C@H](C(N)=O)C(C)C)C(C)C` (HELM PEPTIDE1{[C[C@H](NC(=O)/C=C/C(=O)[*:2])C(=O)NCC(=O)N[C@@H](Cc1ccccc1)C(=O)O].N.L.V.V.[am]}$$$$V2.0), for which the inhibition was found to be 43% in assay [1] and 50% in assay [2].
As for `CC(C)[C@H](NC(=O)[C@H](C)NC(=O)[C@@H](NC(=O)[C@H](CC(N)=O)NC(=O)/C=C/C(=O)N[C@@H](C)C(=O)NCC(=O)N[C@@H](Cc1ccccc1)C(=O)O)c1ccccc1)C(N)=O` (HELM PEPTIDE1{[C[C@H](NC(=O)/C=C/C(=O)[*:2])C(=O)NCC(=O)N[C@@H](Cc1ccccc1)C(=O)O].N.[Phg].A.V.[am]}$$$$V2.0), the inhibition in assay [1] came to 35%; in assay [2], 44%.
In the case of `CC(=O)NC[C@H](NC(=O)/C=C/C(=O)NCC(=O)NCC(=O)N[C@@H](Cc1ccccc1)C(=O)O)C(=O)N[C@H](C(=O)N[C@@H](CC(C)C)C(=O)N[C@H](C(N)=O)C(C)C)C1CCCCC1` ({Fumaroyl(GlyGlyPheOH)}-[Dap](Ac)[Chg]LV-NH2), the inhibition in assay [1] was found to be 26%; in assay [2], 75%.
For `CC(=O)NC[C@H](NC(=O)/C=C/C(=O)N[C@@H](C)C(=O)NCC(=O)N[C@@H](Cc1ccccc1)C(=O)O)C(=O)N[C@@H](Cc1ccccc1)C(=O)N[C@@H](C)C(=O)N[C@H](C(N)=O)C(C)C` (HELM PEPTIDE1{[C[C@H](NC(=O)/C=C/C(=O)[*:2])C(=O)NCC(=O)N[C@@H](Cc1ccccc1)C(=O)O].[O=C([C@H](CN[*:3])N[*:1])[*:2]].F.A.V.[am]}|PEPTIDE2{[ac]}$PEPTIDE1,PEPTIDE2,2:R3-1:R2$$$V2.0), the results for the inhibition in assay [1] and in assay [2] were 13% and 17%, respectively.
In the case of `CC[C@H](C)[C@H](NC(=O)[C@H](CNC(C)=O)NC(=O)/C=C/C(=O)N[C@@H](C)C(=O)NCC(=O)N[C@@H](Cc1ccccc1)C(=O)O)C(=O)N[C@H](C(=O)N[C@H](C(N)=O)C(C)C)C(C)C` (HELM PEPTIDE1{[C[C@H](NC(=O)/C=C/C(=O)[*:2])C(=O)NCC(=O)N[C@@H](Cc1ccccc1)C(=O)O].[O=C([C@H](CN[*:3])N[*:1])[*:2]].I.V.V.[am]}|PEPTIDE2{[ac]}$PEPTIDE1,PEPTIDE2,2:R3-1:R2$$$V2.0), the inhibition turned out to be 52% in assay [1] and 49% in assay [2].
As for `CC(=O)NC[C@H](NC(=O)/C=C/C(=O)N[C@@H](C)C(=O)NCC(=O)N[C@@H](Cc1ccccc1)C(=O)O)C(=O)N[C@@H](CC(C)C)C(=O)N[C@@H](C)C(=O)N[C@H](C(N)=O)C(C)C` (HELM PEPTIDE1{[C[C@H](NC(=O)/C=C/C(=O)[*:2])C(=O)NCC(=O)N[C@@H](Cc1ccccc1)C(=O)O].[O=C([C@H](CN[*:3])N[*:1])[*:2]].L.A.V.[am]}|PEPTIDE2{[ac]}$PEPTIDE1,PEPTIDE2,2:R3-1:R2$$$V2.0), the inhibition in assay [1] was 28%; in assay [2] it was 19%.
The like results for `CC[C@H](C)[C@H](NC(=O)[C@H](CNC(C)=O)NC(=O)/C=C/C(=O)NCC(=O)NCC(=O)N[C@@H](Cc1ccccc1)C(=O)O)C(=O)N[C@@H](C)C(=O)N[C@H](C(N)=O)C(C)C` (HELM PEPTIDE1{[O=C(/C=C/C(=O)[*:2])NCC(=O)NCC(=O)N[C@@H](Cc1ccccc1)C(=O)O].[O=C([C@H](CN[*:3])N[*:1])[*:2]].I.A.V.[am]}|PEPTIDE2{[ac]}$PEPTIDE1,PEPTIDE2,2:R3-1:R2$$$V2.0) were, in that order, 29% and 29%.
On to `CC(C)C[C@H](NC(=O)[C@H](Cc1ccccc1)NC(=O)[C@H](CCC(N)=O)NC(=O)/C=C/C(=O)N[C@@H](C)C(=O)NCC(=O)N[C@@H](Cc1ccccc1)C(=O)O)C(=O)N[C@H](C(N)=O)C(C)C` (HELM PEPTIDE1{[C[C@H](NC(=O)/C=C/C(=O)[*:2])C(=O)NCC(=O)N[C@@H](Cc1ccccc1)C(=O)O].Q.F.L.V.[am]}$$$$V2.0), for which the inhibition in assay [1] came to 49%; in assay [2], 60%.
In the same order, the values of `CC(C)[C@H](NC(=O)[C@H](C)NC(=O)[C@@H](NC(=O)[C@H](C)NC(=O)/C=C/C(=O)N[C@@H](C)C(=O)NCC(=O)N[C@@H](Cc1ccccc1)C(=O)O)C1CCCCC1)C(N)=O` (HELM PEPTIDE1{[C[C@H](NC(=O)/C=C/C(=O)[*:2])C(=O)NCC(=O)N[C@@H](Cc1ccccc1)C(=O)O].A.[O=C([C@@H](N[*:1])C1CCCCC1)[*:2]].A.V.[am]}$$$$V2.0) are 38% and 26%.
For the compound `CC[C@H](C)[C@H](NC(=O)[C@H](CNC(C)=O)NC(=O)/C=C/C(=O)NCC(=O)NCC(=O)N[C@@H](Cc1ccccc1)C(=O)O)C(=O)N[C@@H](CC(C)C)C(=O)N[C@H](C(N)=O)C(C)C` (HELM PEPTIDE1{[O=C(/C=C/C(=O)[*:2])NCC(=O)NCC(=O)N[C@@H](Cc1ccccc1)C(=O)O].[O=C([C@H](CN[*:3])N[*:1])[*:2]].I.L.V.[am]}|PEPTIDE2{[ac]}$PEPTIDE1,PEPTIDE2,2:R3-1:R2$$$V2.0), the inhibition in assay [1] amounted to 33%; in assay [2], 60%.
The like results for `CC(C)[C@H](NC(=O)[C@H](C)NC(=O)[C@@H](NC(=O)[C@H](CCC(N)=O)NC(=O)/C=C/C(=O)N[C@@H](C)C(=O)NCC(=O)N[C@@H](Cc1ccccc1)C(=O)O)C1CCCCC1)C(N)=O` (HELM PEPTIDE1{[C[C@H](NC(=O)/C=C/C(=O)[*:2])C(=O)NCC(=O)N[C@@H](Cc1ccccc1)C(=O)O].Q.[O=C([C@@H](N[*:1])C1CCCCC1)[*:2]].A.V.[am]}$$$$V2.0) were, in that order, 55% and 39%.
In the same order, the values of `CC(=O)NC[C@H](NC(=O)/C=C/C(=O)N[C@@H](C)C(=O)NCC(=O)N[C@@H](Cc1ccccc1)C(=O)O)C(=O)N[C@H](C(=O)N[C@H](C(=O)N[C@H](C(N)=O)C(C)C)C(C)C)c1ccccc1` (HELM PEPTIDE1{[C[C@H](NC(=O)/C=C/C(=O)[*:2])C(=O)NCC(=O)N[C@@H](Cc1ccccc1)C(=O)O].[O=C([C@H](CN[*:3])N[*:1])[*:2]].[Phg].V.V.[am]}|PEPTIDE2{[ac]}$PEPTIDE1,PEPTIDE2,2:R3-1:R2$$$V2.0) are 20% and 36%.
In the same order, the values of `CC(C)C[C@H](NC(=O)[C@H](Cc1ccccc1)NC(=O)[C@H](CCC(N)=O)NC(=O)/C=C/C(=O)NCC(=O)NCC(=O)N[C@@H](Cc1ccccc1)C(=O)O)C(=O)N[C@H](C(N)=O)C(C)C` (HELM PEPTIDE1{[O=C(/C=C/C(=O)[*:2])NCC(=O)NCC(=O)N[C@@H](Cc1ccccc1)C(=O)O].Q.F.L.V.[am]}$$$$V2.0) are 62% and 57%.
Consider `CC(=O)NC[C@H](NC(=O)/C=C/C(=O)NCC(=O)NCC(=O)N[C@@H](Cc1ccccc1)C(=O)O)C(=O)N[C@@H](Cc1ccccc1)C(=O)N[C@H](C(=O)N[C@H](C(N)=O)C(C)C)C(C)C` (HELM PEPTIDE1{[O=C(/C=C/C(=O)[*:2])NCC(=O)NCC(=O)N[C@@H](Cc1ccccc1)C(=O)O].[O=C([C@H](CN[*:3])N[*:1])[*:2]].F.V.V.[am]}|PEPTIDE2{[ac]}$PEPTIDE1,PEPTIDE2,2:R3-1:R2$$$V2.0), for which the results for the inhibition in assay [1] and in assay [2] were 46% and 61%, respectively.
